According to ChEMBL document CHEMBL4732197, “Identification of novel potent HIV-1 inhibitors by exploiting the tolerant regions of the NNRTIs binding pocket” (Eur J Med Chem, 2021):
Values after ≈ are worked out from the molar mass of the structure shown.

Assays:
[1] = Solubility in water at pH 7 at 0.1 to 10 mg
[2] = Inhibition of reverse transcriptase RES056 mutant in HIV-1 infected in human MT4 cells assessed as reduction in virus-induced cytopathic effect incubated for 5 days by MTT assay; assay type: cell-based; settings: Human immunodeficiency virus 1, MT4, 120 h
Summary of the method: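 MT-4 cells were spun down, resuspended at 6 × 10^5 cells/mL and infected with 100–300 CCID50 of mutant HIV-1 (RES056 = K103N + Y181C). Serial 5-fold compound dilutions were tested in triplicate wells alongside mock-infected wells. After 5 days, viability was read by MTT at 540 and 690 nm using the median of three wells.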

[3] = Selectivity index, ratio of CC50 for human MT4 cells to EC50 for antiviral activity against HIV IIIB; assay type: toxicity; settings: read-out: Ratio CC50/EC50
Summary of the method: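 SI is computed as CC50/EC50. […] Both used serial 5-fold dilutions in triplicate and were read by MTT after 5 days, taking the median absorbance of three wells.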

[4] = target: Human immunodeficiency virus type 1 reverse transcriptase (Human immunodeficiency virus 1, UniProt Q72547); experiment: Inhibition of HIV-1 reverse transcriptase assessed as inhibition of biotin-dUTP incorporation into wild type RT measured after 1 hr by ELISA
[5] = system: reverse transcriptase Y181C mutant (HIV-1); experiment: Inhibition of reverse transcriptase Y181C mutant in HIV-1 infected in human MT4 cells assessed as reduction in virus-induced cytopathic effect incubated for 5 days by MTT assay; settings: Human immunodeficiency virus 1, MT4, 120 h
physchem [6] = settings: water, pH 2
[7] = system: Human immunodeficiency virus 1; experiment: Antiviral activity against HIV-1 3B infected in human MT4 cells assessed as reduction in virus-induced cytopathic effect incubated for 5 days by MTT assay; assay type: functional, organism-based; settings: Human immunodeficiency virus 1, 3B, MT4, 120 h
Summary of the method: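 MT-4 cells resuspended at 6 × 10^5 cells/mL were infected with HIV-1 stock at 100–300 CCID50. Compounds were tested in serial 5-fold dilutions in triplicate wells. Viability was read by MTT after 5 days at 540 and 690 nm, using the median of three wells.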

[8] = Cytotoxicity against human MT4 cells assessed as reduction in cell viability incubated for 5 days by MTT assay; assay type: cell-based; settings: time 5 day
Summary of the method: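 Mock-infected MT-4 cells at 6 × 10^5 cells/mL were given serial 5-fold compound dilutions in triplicate wells alongside the infected series. After 5 days viability was read by MTT at 540 and 690 nm, using the median of three wells.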

physchem [9] = settings: water, pH 7.4

Row | SMILES | solubility [1] [µg/mL] | EC50 [2] [µM] | selectivity ratio [3] | IC50 [4] [nM] | EC50 [5] [µM] | solubility (physchem [6]) [µg/mL] | EC50 [7] [nM] | CC50 at 120 h [8] [µM] | solubility (physchem [9]) [µg/mL]
1 | Cc1cc(/C=C/C#N)cc(C)c1Oc1nc(Nc2ccc(CN3CCN(S(N)(=O)=O)CC3)cc2)nc2ccsc12 | 49.7 (≈ 86.3 µM) | 1.91 | 19000 | 961 | 0.154 | 73.1 (≈ 127 µM) | 7 | 145 | 39.5 (≈ 68.6 µM)
2 | Cc1cc(/C=C/C#N)cc(C)c1Oc1nc(Nc2ccc(N3CCN(S(C)(=O)=O)CC3)cc2)nc2ccsc12 |  | > 11.5 | 428 | 211 | 4.53 |  | 27 | 11.5 | 
3 | Cc1cc(/C=C/C#N)cc(C)c1Oc1nc(Nc2ccc(CN3CCN(S(N)(=O)=O)CC3)cc2)nc2sccc12 | 49.3 (≈ 85.6 µM) | 1.38 | > 26900 | 299 | 0.045 | 64.9 (≈ 113 µM) | 8 | > 218 | 38.9 (≈ 67.6 µM)
4 | Cc1cc(/C=C/C#N)cc(C)c1Oc1nc(Nc2ccc(N3CCCC(N)C3)cc2)nc2sccc12 (stereo not given) |  |  | 10 | 956 |  |  | 461 | 4.61 | 
5 | Cc1cc(/C=C/C#N)cc(C)c1Oc1nc(Nc2ccc(N3CCN(S(N)(=O)=O)CC3)cc2)nc2ccsc12 |  | > 223 | > 8310 | 214 | 2.25 |  | 27 | > 223 | 
6 | Cc1cc(/C=C/C#N)cc(C)c1Oc1nc(Nc2ccc(N3CCCC(NS(C)(=O)=O)C3)cc2)nc2sccc12 (stereo not given) |  | 16.5 | 78 | 1020 | 14 |  | 1430 | 112 | 
7 | Cc1cc(/C=C/C#N)cc(C)c1Oc1nc(Nc2ccc(N3CCN(S(C)(=O)=O)CC3)cc2)nc2sccc12 |  | 175 | > 1300 | 239 | 42.7 |  | 172 | > 222 | 
8 | Cc1cc(/C=C/C#N)cc(C)c1Oc1nc(Nc2ccc(N3CCCC(NS(N)(=O)=O)C3)cc2)nc2ccsc12 (stereo not given) |  | > 218 | > 3630 | 2410 | 3.64 |  | 59 | > 218 | 
9 | Cc1cc(/C=C/C#N)cc(C)c1Oc1nc(Nc2ccc(CN3CCN(S(C)(=O)=O)CC3)cc2)nc2ccsc12 |  | > 20.7 | 53 | 139 | 5.64 |  | 391 | 20.7 | 
10 | Cc1cc(/C=C/C#N)cc(C)c1Oc1nc(Nc2ccc(CN3CCNCC3)cc2)nc2ccsc12 |  |  | 18 | 707 |  |  | 216 | 3.97 | 
11 | Cc1cc(/C=C/C#N)cc(C)c1Oc1nc(Nc2ccc(CN3CCNCC3)cc2)nc2sccc12 |  |  | 94 | 151 |  |  | 42 | 4.03 | 
12 | Cc1cc(/C=C/C#N)cc(C)c1Oc1nc(Nc2ccc(N3CCNCC3)cc2)nc2sccc12 |  |  | 8 | 849 |  |  | 584 | 4.74 | 
13 | Cc1cc(/C=C/C#N)cc(C)c1Oc1nc(Nc2ccc(N3CCN(S(N)(=O)=O)CC3)cc2)nc2sccc12 |  | 196 | > 7790 | 713 | 1.36 |  | 28 | > 223 | 
14 | Cc1cc(/C=C/C#N)cc(C)c1Oc1nc(Nc2ccc(CN3CCN(S(C)(=O)=O)CC3)cc2)nc2sccc12 |  | 18.8 | 3560 | 103 | 1.27 |  | 36 | 131 | 
15 | Cc1cc(/C=C/C#N)cc(C)c1Oc1nc(Nc2ccc(N3CCCC(NS(N)(=O)=O)C3)cc2)nc2sccc12 (stereo not given) |  | > 218 | > 1730 | 4790 | 7.53 |  | 126 | > 218 | 
16 | Cc1cc(/C=C/C#N)cc(C)c1Oc1nc(Nc2ccc(N3CCNCC3)cc2)nc2ccsc12 |  |  | 15 | 945 |  |  | 387 | 5.73 | 
17 | Cc1cc(/C=C/C#N)cc(C)c1Oc1nc(Nc2ccc(N3CCCC(NS(C)(=O)=O)C3)cc2)nc2ccsc12 (stereo not given) |  | > 217 | > 434 | 775 | 43.4 |  | 450 | > 217 | 
18 | Cc1cc(/C=C/C#N)cc(C)c1Oc1nc(Nc2ccc(N3CCCC(N)C3)cc2)nc2ccsc12 (stereo not given) |  |  | 5 | 1580 |  |  | 815 | 3.82 | 
19 | O=C1Nc2ccc(Cl)cc2[C@@](C#CC2CC2)(C(F)(F)F)O1 [EFAVIRENZ] |  | 0.335 |  |  | 0.005 |  | 28 | > 6.33 | 
20 | Cc1cc(C#N)cc(C)c1Oc1nc(Nc2ccc(C#N)cc2)nc(N)c1Br [ETRAVIRINE] | < 1 | 0.06 |  |  | 0.015 |  |  | > 4.59 | < 1
21 | Cc1ccnc2c1NC(=O)c1cccnc1N2C1CC1 [NEVIRAPINE] |  | > 15 |  |  | 5.05 |  | 150 | > 15 | 
